A short description of test [1]: HUVEC growth inhibition – cell-based, human, primary screen (AID 575;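 active = viability at or below 30% in both replicate assays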;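 also: 100% = median of untreated cell wells with 0.1% DMSO on each plate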). The settings on record: HUVEC proliferation, CellTiter-Glo luminescence, 72 h; at 10 µM; stronger effect = lower value. Put shortly:
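Assay system: Primary human umbilical vein endothelial cells | Quantity: 1250 cells per well | Medium: Supplemented EBM, 2% fetal bovine serum | Detection: CellTiter-Glo luminescence measuring cellular ATP | Read-out: % viability vs DMSO wells | Plate: Collagen-coated 384-well format | Times: 72 h exposure, 37 °C, 5% CO2, 30 min RT equilibration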
A general note: ATP-based viability assays read luminescence as a measure of living cells.

Test [2] in a line: H69AR cell proliferation blockers – human, duplicate replicates, primary screen (AID 580).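 Also: 100% = mean luminescence of untreated wells and 0% = no signal.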 The settings on record: H69AR lung tumor cells viability, ATP luminescence, 72 h; at 10 µM; stronger effect = lower value.
A short description of test [3]: MRP1 drug-resistance reversers in H69AR cells – cell-based, doxorubicin co-treatment, pilot screen (AID 601;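 active = viability loss from added drug above about 55%, and viability with drug at most 40%, in both replicates, limit read from the data, passing the limit was not always enough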). The settings on record: CellTiter-Glo, 72 h, at 10 µM; for differential viability (reversal): stronger effect = higher value.
A short description of test [4]: yeast transport mutant growth inhibition pilot in 384-well plates, post-Golgi transport modulator project (AID 636; in the data active = inhibition above about 31%). The settings on record: absorbance 615 nm, about 18 h, stronger effect = higher value.
Test [5] in a line: growth suppression of yeast trafficking mutant, preliminary HTS, modulators of trafficking downstream of Golgi apparatus project, 1536-format plate, OD 615 nm (AID 637; in the data active = inhibition above about 30%). The settings on record: yeast transport mutant growth, absorbance 615 nm, 18 h; stronger effect = higher value.
Where [6] appears, read: H69AR cells + 2 uM doxorubicin, measured here: viability with 2 uM doxorubicin, stronger effect = lower value.
The mark [7] stands for this setting: H69AR cells, compound alone cytotoxicity.

The source made the active and inactive calls.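 The calls were made as follows, unless noted: active = viability at or under a set limit in both replicates, limit being median viability minus 3 SD (cut at about 48% in these data, passing the limit was not always enough); inconclusive = at or under the limit in just one replicate; inactive = at or above the limit in both replicates.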

A word on the viability: it is a read-out of living cells in per cent, often relative to untreated cells. In general, inhibition refers to the change of the read-out against control, counted positive when it falls.

In the case of `CCOc1ccccc1N1C(=O)CC(Sc2ncccc2C(=O)O)C1=O` (stereo not drawn), the viability in test [1] is 97% (inactive); in test [2] it was 99.9% (inactive); in test [3] (setting [6]), 87.2%; in test [3] (setting [7]), 99.9%. In addition, in test [3] (H69AR cells + 2 uM doxorubicin), the differential viability (reversal) is 12.7% (inactive). The inhibition was -3.29% (inactive) in test [4] and 1.59% (inactive) in test [5].
Regarding `COC(=O)Oc1c(Br)c(=O)oc2ccccc12`, the viability in test [1] is 90.8% (inactive); in test [2], 83% (inactive); in test [3] (setting [6]), 80.1%; in test [3] (setting [7]), 83%. Moreover, the differential viability (reversal) in test [3] (H69AR cells + 2 uM doxorubicin) is 2.87% (inactive). The inhibition was -0.4% (inactive) in test [4] and -4.13% (inactive) in test [5].
`COC(=O)c1ccccc1NC(=O)N1CCCC1`: the viability is 108% (inactive) in test [1], 103% (inactive) in test [2], 90.1% in test [3] (setting [6]) and 103% in test [3] (setting [7]). The differential viability (reversal) in test [3] (H69AR cells + 2 uM doxorubicin) is 13.2% (inactive). The inhibition was -3.2% (inactive) in test [4] and -5.56% (inactive) in test [5].
Take `CCc1nc(C)ccc1OCC(=O)O`: the viability was 102% (inactive) in test [1], 93% (inactive) in test [2], 106% in test [3] (setting [6]) and 93% in test [3] (setting [7]). The differential viability (reversal) in test [3] (H69AR cells + 2 uM doxorubicin) was -12.6% (inactive). Also, the inhibition in test [4] is 4.8% (inactive); in test [5] it was 2.7% (inactive).
For the molecule `C/C(=N\O)c1ccc2c3c([nH]c2c1)CCCC3`, the viability in test [1] is 25.3% (active); in test [2] it was 88.1% (inactive); in test [3] (setting [6]), 96.8%; in test [3] (setting [7]), 88.1%. Further, in test [3] (H69AR cells + 2 uM doxorubicin), the differential viability (reversal) was -8.65% (inactive). Moreover, the inhibition in test [4] is -3.77% (inactive); in test [5], -0.16% (inactive).
In the case of `C=C(C)COc1ccc(-c2n[nH]c(C)c2-c2ccccc2)c(O)c1`, the viability was 2.96% (active) in test [1], 21.1% (active) in test [2], 13.2% in test [3] (setting [6]) and 21.1% in test [3] (setting [7]). For the same molecule, the differential viability (reversal) in test [3] (H69AR cells + 2 uM doxorubicin) was 7.88% (inactive). Also, the figures for the inhibition in test [4] and in test [5] were -1.69% (inactive) and 9% (inactive), respectively.
For the molecule `COc1ccc(S(=O)(=O)Nc2ccc3c(c2)OCO3)cc1Cl`, the viability in test [1] was 12.9% (active); in test [2] it was 87.3% (inactive); in test [3] (setting [6]), 82%; in test [3] (setting [7]), 87.3%. Besides, the differential viability (reversal) in test [3] (H69AR cells + 2 uM doxorubicin) was 5.36% (inactive). Moreover, the inhibition in test [4] was -6.67% (inactive); in test [5] it was 12.1% (inactive).
Consider `Cc1nc2ccc(NC(=O)NCc3ccco3)cc2s1`, for which the viability in test [1] was 103% (inactive); in test [2] it was 90.6% (inactive); in test [3] (setting [6]) it was 83.2%; in test [3] (setting [7]) it was 90.6%. Moreover, the differential viability (reversal) in test [3] (H69AR cells + 2 uM doxorubicin) is 7.41% (inactive). The inhibition in test [4] was -4.67% (inactive); in test [5], 9.37% (inactive).
For the molecule `Nc1nc(-c2ccc(Cl)cc2)cc(C(F)(F)F)n1`, the viability in test [1] was 107% (inactive); in test [2], 105% (inactive); in test [3] (setting [6]), 91.3%; in test [3] (setting [7]), 105%. For the same molecule, in test [3] (H69AR cells + 2 uM doxorubicin), the differential viability (reversal) was 13.3% (inactive). Besides, the inhibition in test [4] was -1.82% (inactive); in test [5] it was -1.11% (inactive).
On to `CCOCCCNC(=O)C1CCN(S(=O)(=O)c2c(C)noc2/C=C\c2ccc(OC)cc2)CC1`, for which the viability was 99.5% (inactive) in test [1], 101% (inactive) in test [2], 101% in test [3] (setting [6]) and 101% in test [3] (setting [7]). The differential viability (reversal) in test [3] (H69AR cells + 2 uM doxorubicin) is -0.205% (inactive). The inhibition in test [4] was 4.13% (inactive); in test [5], -3.65% (inactive).
As for `C=CCn1c(=O)c(C(=O)Nc2ccccc2C(=O)OCC)c(O)c2ccccc21`, the viability is 84.3% (inactive) in test [1], 33% (active) in test [2], 60% in test [3] (setting [6]) and 33% in test [3] (setting [7]). Besides, the differential viability (reversal) in test [3] (H69AR cells + 2 uM doxorubicin) is -26.9% (inactive). Further, the inhibition in test [4] was -7.2% (inactive); in test [5] it was 6.83% (inactive).
Consider `CCN(CC)C(=O)CSc1nnc(-c2cc(OC)cc(OC)c2)o1`, for which the viability in test [1] was 84.1% (inactive); in test [2], 93.9% (inactive); in test [3] (setting [6]), 91.9%; in test [3] (setting [7]), 93.9%. Besides, the differential viability (reversal) in test [3] (H69AR cells + 2 uM doxorubicin) is 2.03% (inactive). The inhibition in test [4] was -5.87% (inactive); in test [5], 2.7% (inactive).
Regarding `Cn1c(=O)c(NC(=O)c2ccccc2)c2n(c1=S)CCCCC2`, the viability in test [1] is 104% (inactive); in test [2] it was 90.8% (inactive); in test [3] (setting [6]) it was 97.6%; in test [3] (setting [7]), 90.8%. In addition, the differential viability (reversal) in test [3] (H69AR cells + 2 uM doxorubicin) is -6.87% (inactive). Further, the inhibition in test [4] was -2.99% (inactive); in test [5] it was 3.65% (inactive).
On to `COc1cc2c(OC)cccc2cc1C(=O)O`, for which the viability in test [1] was 95% (inactive); in test [2] it was 88.2% (inactive); in test [3] (setting [6]), 85.7%; in test [3] (setting [7]), 88.2%. Also, the differential viability (reversal) in test [3] (H69AR cells + 2 uM doxorubicin) is 2.57% (inactive). Moreover, the inhibition in test [4] is -1.32% (inactive); in test [5] it was 12.1% (inactive).
Regarding `CCc1ccc(NC(=O)c2cccnc2)cc1`, the viability in test [1] is 95.9% (inactive); in test [2] it was 105% (inactive); in test [3] (setting [6]), 81.7%; in test [3] (setting [7]), 105%. Further, in test [3] (H69AR cells + 2 uM doxorubicin), the differential viability (reversal) was 23.7% (inactive). Moreover, the results for the inhibition in test [4] and in test [5] were -7.2% (inactive) and -3.02% (inactive), respectively.
Turning to `CC(O)CN(Cc1cccc(Cl)c1)CC(C)O` (stereo not drawn), the viability in test [1] was 100% (inactive); in test [2] it was 99.4% (inactive); in test [3] (setting [6]), 100%; in test [3] (setting [7]), 99.4%. Besides, in test [3] (H69AR cells + 2 uM doxorubicin), the differential viability (reversal) is -0.905% (inactive). The inhibition in test [4] is -1.32% (inactive); in test [5], 4.13% (inactive).
`Cc1c(Cc2ccccc2)sc(N)c1C(N)=O`: the viability in test [1] is 86.5% (inactive); in test [2] it was 93.5% (inactive); in test [3] (setting [6]), 90.6%; in test [3] (setting [7]) it was 93.5%. Further, the differential viability (reversal) in test [3] (H69AR cells + 2 uM doxorubicin) was 2.93% (inactive). For the same molecule, the inhibition was -3.77% (inactive) in test [4] and 5.71% (inactive) in test [5].
In the case of `CCCOc1cccc(C(=O)N(Cc2ccco2)C2CCS(=O)(=O)C2)c1` (stereo not drawn), the viability in test [1] is 98% (inactive); in test [2] it was 90.5% (inactive); in test [3] (setting [6]), 89.8%; in test [3] (setting [7]), 90.5%. Moreover, the differential viability (reversal) in test [3] (H69AR cells + 2 uM doxorubicin) was 0.72% (inactive). For the same molecule, the inhibition in test [4] was -3.6% (inactive); in test [5] it was -7.94% (inactive).
Regarding `Cc1cccc(NCc2ccccc2O)c1`, the viability was 76.1% (inactive) in test [1], 94.6% (inactive) in test [2], 89.2% in test [3] (setting [6]) and 94.6% in test [3] (setting [7]). Moreover, the differential viability (reversal) in test [3] (H69AR cells + 2 uM doxorubicin) is 5.33% (inactive). Besides, the inhibition was -0.13% (inactive) in test [4] and -5.87% (inactive) in test [5].

Values taken from PubChem BioAssay.
